# Reference: PubChem BioAssay
# The source made the active and inactive calls.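 The calls were made as follows, unless noted: active = fluorescence slope higher than the sample average by over 3 SD (cut at about -0.22 in these data, passing the limit was not always enough); inactive = the rest.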
# How the values were obtained:
# [1] = inhibitors of TNFa-induced NFkB p65 translocation, primary screen, imaging, HUVEC, MLSMR starter and 10KST1 sets (AID 438;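 active = inhibition above 20% together with a positive visual image hit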;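 also: compound added about 3h40 before a 20 min TNFalpha stimulation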;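 as to inhibition: signal is the nuclear over cytoplasmic p65 intensity ratio per well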); details: HUVEC TNFa-induced p65 nuclear translocation; cell count: measured here: nuclei count (cytotoxicity indicator), at 2.08 µM; inhibition: at 2 µM, stronger effect = higher value, 0% TNFa-plus-vehicle, 100% no-TNFa wells
# [2] = reduction of polyQ htt aggregates in cells – imaging, exon1htt(103Q)mCFP cells, high-content imaging, primary screen (AID 483;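 active = visual image review flags a hit and inhibition of aggregation exceeds 20%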;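 also: compound exposure lasted 3 days before fixation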;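 as to nuclei count: percent of the per-plate median nuclei count of sample wells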); details: exon1htt(103Q)mCFP cell line, aggregate imaging, at 2 µM; inhibition of aggregation: stronger effect = higher value; nuclei count: measured here: cell count, toxicity
# [3] = endothelial E-selectin expression blockers – imaging, HUVEC, immunofluorescence, MLSMR starter and 10KST1 sets, primary screen (AID 487;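 active = visually confirmed hit in the image check and inhibition above 20%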;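 as to inhibition: signal is fraction of cell area covered by stained E-selectin grains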;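 as to nuclei count: 100% = median nuclei count of all wells on the same plate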); details: HUVEC TNFalpha-induced E-selectin immunofluorescence imaging, at 2 µM; inhibition: stronger effect = higher value; nuclei count: measured here: cell number, toxicity
# [4] = biological target: Voltage-gated potassium channel subunit beta-2 (Rattus norvegicus) (UniProt P62483); assay: inhibitors of rat Kvbeta2 reductase activity – biochemical, NADPH fluorescence, primary screen (AID 622); details: recombinant KvBeta, 4-cyanobenzaldehyde reduction, at 10 µM, stronger effect = higher value;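 also: slope of raw intensity against log time taken from 70 to 1610 s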
# Voltage-gated potassium channel subunit beta-2 (Rattus norvegicus), sequence (P62483 whole entry, looked up): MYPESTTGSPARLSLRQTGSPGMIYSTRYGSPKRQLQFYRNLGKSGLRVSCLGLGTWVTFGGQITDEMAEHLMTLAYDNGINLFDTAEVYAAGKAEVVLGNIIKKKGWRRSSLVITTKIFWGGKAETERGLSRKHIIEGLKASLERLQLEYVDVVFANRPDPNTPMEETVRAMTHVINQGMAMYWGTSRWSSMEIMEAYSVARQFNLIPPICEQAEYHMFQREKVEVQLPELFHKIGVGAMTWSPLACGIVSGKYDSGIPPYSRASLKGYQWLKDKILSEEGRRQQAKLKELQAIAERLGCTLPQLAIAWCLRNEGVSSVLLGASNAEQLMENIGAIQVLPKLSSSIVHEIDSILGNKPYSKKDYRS
# [5] = biological target: Voltage-gated potassium channel subunit beta-2 (Rattus norvegicus) (UniProt P62483); assay: enhancers of rat Kvbeta2 NADPH turnover – biochemical, NADPH fluorescence, primary screen (AID 623;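 active = NADPH fluorescence slope more negative than the mean of all samples by about 3 SD, 99.7% confidence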;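 also: fluorescence intensity change per second fitted from 20 to 320 s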); details: Recombinant KvBeta, NADPH fluorescence decrease slope, 10 min; at 10 µM; stronger effect = lower value
# [6] = biological target: Muscarinic acetylcholine receptor M4 (Homo sapiens) (UniProt P08173); assay: M4-linked GIRK flux change, two-sided – cell-based, HEK293 M4/GIRK, thallium flux, BTC-AM, M4 allosteric agonist project, primary screen (AID 625;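 active = fluorescence slope after compound addition differing from the mean of all tested samples at 99.7% confidence, mostly higher but some lower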;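 also: thallium influx through GIRK channels coupled to M4 in HEK293 cells with BTC-AM dye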); details: at 10 µM, actives lie on both sides
# Muscarinic acetylcholine receptor M4 (Homo sapiens), sequence (P08173 whole entry, looked up): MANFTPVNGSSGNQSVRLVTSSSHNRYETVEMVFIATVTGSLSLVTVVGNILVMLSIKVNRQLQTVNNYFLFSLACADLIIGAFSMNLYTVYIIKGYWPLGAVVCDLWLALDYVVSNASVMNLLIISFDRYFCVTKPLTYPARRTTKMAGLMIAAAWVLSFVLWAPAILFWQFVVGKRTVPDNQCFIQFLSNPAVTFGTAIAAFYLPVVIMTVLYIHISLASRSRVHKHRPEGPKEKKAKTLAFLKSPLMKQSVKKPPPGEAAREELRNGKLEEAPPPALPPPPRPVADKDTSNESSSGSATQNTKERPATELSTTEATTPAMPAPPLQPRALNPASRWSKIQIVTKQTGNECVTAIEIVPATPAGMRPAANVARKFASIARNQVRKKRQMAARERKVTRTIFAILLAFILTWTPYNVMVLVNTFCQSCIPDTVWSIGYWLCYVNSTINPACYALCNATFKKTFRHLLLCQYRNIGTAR
# Summary of the method: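 Material: M4/GIRK1/GIRK2 stable HEK293 cell line. Medium: pH 7.3 thallium assay buffer. Dosing: single compound concentration, 10 µM final. Schedule: 1 h dye loading, 2 min kinetic read. Measured by: kinetic fluorescence with BTC-AM dye. Read-out: post-addition slope, 15–24 s, of baseline-normalized fluorescence. Benchmarks: carbachol and DMSO controls.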
# [7] = blockers of RIG-like receptor reporter activation – cell-based, Sendai virus stimulus, luciferase, 10K MLSCN set, TLR/RLR signaling modifier project, primary screen (AID 602276;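 active = inhibition at or above 50% at 10 µM; inactive = inhibition below 50%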;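 also: firefly luciferase from ISG56 promoter only with Renilla not read in this screen; 0% = Sendai virus plus DMSO and 100% = medium plus DMSO without virus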); details: HEK293 RL24 IRF3 luciferase reporter, at 10 µM, stronger effect = higher value
# [8] = TLR3 IRF3 reporter activation blockers – cell-based, poly I:C stimulus, luciferase, 10K MLSCN set, primary screen (AID 602277;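 active = inhibition of the reporter signal at or above 50%; inactive = inhibition below 50%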); details: HEK293-TLR3 RL24 IRF3 luciferase reporter, at 10 µM, stronger effect = higher value
smiles,measurement,setting,value
CCNc1oc(COc2cccc(C)c2)nc1C#N,cell count,[1],791
same,inhibition,[1],-2.1% (inactive)
same,inhibition of aggregation,[2],15.8% (inactive)
same,nuclei count,[2],114%
same,inhibition,[3],-14.2% (inactive)
same,nuclei count,[3],111%
same,fluorescence slope,[4],-0.57 (inactive)
same,NADPH fluorescence slope,[5],-5e-05 (inactive)
same,fluorescence slope,[6],0.00641 (inactive)
same,inhibition,[7],-43.9% (inactive)
same,inhibition,[8],-83.4% (inactive)
Cc1ccc(C)c(-n2c(Cc3cc(=O)[nH]c(=O)[nH]3)nnc2SCC(=O)NCc2ccco2)c1,cell count,[1],254
same,inhibition,[1],-4.3% (inactive)
same,inhibition of aggregation,[2],-32.9% (inactive)
same,nuclei count,[2],74.4%
same,inhibition,[3],65.5% (active)
same,nuclei count,[3],64%
same,fluorescence slope,[4],-0.549 (inactive)
same,NADPH fluorescence slope,[5],-6.1e-05 (inactive)
same,fluorescence slope,[6],0.00457 (inactive)
same,inhibition,[7],-2% (inactive)
same,inhibition,[8],5.02% (inactive)
CCC(C)n1[nH]c(=O)c2c(C)cc(C)nc21 (centres undefined),cell count,[1],405
same,inhibition,[1],1.8% (inactive)
same,inhibition of aggregation,[2],2.2% (inactive)
same,nuclei count,[2],101%
same,inhibition,[3],-50.1% (inactive)
same,nuclei count,[3],108%
same,fluorescence slope,[4],-0.565 (inactive)
same,NADPH fluorescence slope,[5],-5.9e-05 (inactive)
same,fluorescence slope,[6],0.00534 (inactive)
same,inhibition,[7],6.37% (inactive)
same,inhibition,[8],15.3% (inactive)
CCC(C)C(NC(=O)C1CCC(C)CC1)C(=O)NCc1cccnc1 (centres undefined),cell count,[1],320
same,inhibition,[1],-13.1% (inactive)
same,inhibition of aggregation,[2],1.5% (inactive)
same,nuclei count,[2],103%
same,inhibition,[3],22.9% (inactive)
same,nuclei count,[3],102%
same,fluorescence slope,[4],-0.325 (inactive)
same,NADPH fluorescence slope,[5],-5.6e-05 (inactive)
same,fluorescence slope,[6],0.00576 (inactive)
same,inhibition,[7],12.4% (inactive)
same,inhibition,[8],4.61% (inactive)
Cc1ccc(NC(=O)c2oc3ccc(S(=O)(=O)N4CCOCC4)cc3c2C)cc1C,cell count,[1],357
same,inhibition,[1],-20.4% (inactive)
same,inhibition of aggregation,[2],-20.5% (inactive)
same,nuclei count,[2],109%
same,inhibition,[3],-98.4% (inactive)
same,nuclei count,[3],133%
same,fluorescence slope,[4],-0.278 (inactive)
same,NADPH fluorescence slope,[5],2.2e-05 (inactive)
same,fluorescence slope,[6],0.00768 (inactive)
same,inhibition,[7],11% (inactive)
same,inhibition,[8],13.9% (inactive)
O=C(Nc1ccc2c(c1)OCO2)c1ccc(Br)c(S(=O)(=O)N2CCCC2)c1,cell count,[1],660
same,inhibition,[1],-5.2% (inactive)
same,inhibition of aggregation,[2],-2% (inactive)
same,nuclei count,[2],103%
same,inhibition,[3],-99.5% (inactive)
same,nuclei count,[3],90.4%
same,fluorescence slope,[4],-0.505 (inactive)
same,NADPH fluorescence slope,[5],-6.5e-05 (inactive)
same,fluorescence slope,[6],0.0042 (inactive)
same,inhibition,[7],-20.9% (inactive)
same,inhibition,[8],-15.4% (inactive)
CC(=O)N1CCc2cc(S(=O)(=O)CCC(=O)N3CCN(C(=O)c4ccco4)CC3)ccc21,cell count,[1],519
same,inhibition,[1],2.2% (inactive)
same,inhibition of aggregation,[2],7.5% (inactive)
same,nuclei count,[2],105%
same,inhibition,[3],-51.9% (inactive)
same,nuclei count,[3],116%
same,fluorescence slope,[4],-0.413 (inactive)
same,NADPH fluorescence slope,[5],-4e-05 (inactive)
same,fluorescence slope,[6],0.00737 (inactive)
same,inhibition,[7],12.3% (inactive)
same,inhibition,[8],17.8% (inactive)
COC(=O)c1ccccc1NC(=O)Nc1cccs1,cell count,[1],567
same,inhibition,[1],-11.5% (inactive)
same,inhibition of aggregation,[2],-4.6% (inactive)
same,nuclei count,[2],96.1%
same,inhibition,[3],-29.5% (inactive)
same,nuclei count,[3],110%
same,fluorescence slope,[4],-0.425 (inactive)
same,NADPH fluorescence slope,[5],-9.4e-05 (inactive)
same,fluorescence slope,[6],0.00583 (inactive)
same,inhibition,[7],10.3% (inactive)
same,inhibition,[8],11.6% (inactive)
COc1cc(C(=O)N2CCCC(c3nc(-c4cccs4)no3)C2)cc(OC)c1OC (centres undefined),cell count,[1],709
same,inhibition,[1],-19.4% (inactive)
same,inhibition of aggregation,[2],4.4% (inactive)
same,nuclei count,[2],89%
same,inhibition,[3],-30.6% (inactive)
same,nuclei count,[3],101%
same,fluorescence slope,[4],-0.508 (inactive)
same,NADPH fluorescence slope,[5],-0.000226 (inactive)
same,fluorescence slope,[6],0.00584 (inactive)
same,inhibition,[7],13.5% (inactive)
same,inhibition,[8],12.8% (inactive)
O=C1CC(c2ccco2)CC(O)=C1C=NCC1NCCc2ccccc21 (centres undefined),cell count,[1],330
same,inhibition,[1],-2.8% (inactive)
same,inhibition of aggregation,[2],5.8% (inactive)
same,nuclei count,[2],94.2%
same,inhibition,[3],-123% (inactive)
same,nuclei count,[3],125%
same,fluorescence slope,[4],-0.511 (inactive)
same,NADPH fluorescence slope,[5],2.1e-05 (inactive)
same,fluorescence slope,[6],0.00572 (inactive)
same,inhibition,[7],17.9% (inactive)
same,inhibition,[8],27.2% (inactive)
CCc1ccc(NC(=O)c2cc(-c3ccco3)on2)cc1,cell count,[1],382
same,inhibition,[1],-5.1% (inactive)
same,inhibition of aggregation,[2],7.7% (inactive)
same,nuclei count,[2],99.2%
same,inhibition,[3],6.4% (inactive)
same,nuclei count,[3],93.1%
same,fluorescence slope,[4],-0.44 (inactive)
same,NADPH fluorescence slope,[5],-4.3e-05 (inactive)
same,fluorescence slope,[6],0.00523 (inactive)
same,inhibition,[7],-42.1% (inactive)
same,inhibition,[8],-129% (inactive)
Cc1nc(N2CCOCC2)[nH]c(=O)c1CCC(C)C,cell count,[1],417
same,inhibition,[1],-3.4% (inactive)
same,inhibition of aggregation,[2],6.3% (inactive)
same,nuclei count,[2],107%
same,inhibition,[3],28.7% (inactive)
same,nuclei count,[3],57.6%
same,fluorescence slope,[4],-0.4 (inactive)
same,NADPH fluorescence slope,[5],2.6e-05 (inactive)
same,fluorescence slope,[6],0.0057 (inactive)
same,inhibition,[7],15.6% (inactive)
same,inhibition,[8],21.2% (inactive)
COCCNC(=O)c1ccc2c(c1)nc(C)n2-c1cccc(F)c1,cell count,[1],292
same,inhibition,[1],19.4% (inactive)
same,inhibition of aggregation,[2],-2% (inactive)
same,nuclei count,[2],99.8%
same,inhibition,[3],-16.6% (inactive)
same,nuclei count,[3],98.7%
same,fluorescence slope,[4],-0.572 (inactive)
same,NADPH fluorescence slope,[5],-3.3e-05 (inactive)
same,fluorescence slope,[6],0.00562 (inactive)
same,inhibition,[7],15.5% (inactive)
same,inhibition,[8],17.5% (inactive)
CCOC(=O)c1sc(C)c2c(=O)n(CC)nnc12,cell count,[1],304
same,inhibition,[1],0.8% (inactive)
same,inhibition of aggregation,[2],-14.4% (inactive)
same,nuclei count,[2],102%
same,inhibition,[3],-56% (inactive)
same,nuclei count,[3],109%
same,fluorescence slope,[4],-0.523 (inactive)
same,NADPH fluorescence slope,[5],-2.3e-06 (inactive)
same,fluorescence slope,[6],0.00361 (inactive)
same,inhibition,[7],6.72% (inactive)
same,inhibition,[8],4.72% (inactive)
CCOc1ccc(S(=O)(=O)Nc2ccccc2C(=O)Nc2ccccc2N2CCOCC2)cc1,cell count,[1],322
same,inhibition,[1],-2.1% (inactive)
same,inhibition of aggregation,[2],17.2% (inactive)
same,nuclei count,[2],94.9%
same,inhibition,[3],-24.9% (inactive)
same,nuclei count,[3],106%
same,fluorescence slope,[4],-0.522 (inactive)
same,NADPH fluorescence slope,[5],-3.2e-05 (inactive)
same,fluorescence slope,[6],0.00582 (inactive)
same,inhibition,[7],11.5% (inactive)
same,inhibition,[8],25.7% (inactive)
CCOc1ccc(C(=O)N(CN2CCCC2=O)c2ccc(C)cc2)cc1,cell count,[1],385
same,inhibition,[1],-1.4% (inactive)
same,inhibition of aggregation,[2],-14.5% (inactive)
same,nuclei count,[2],118%
same,inhibition,[3],14.5% (inactive)
same,nuclei count,[3],84%
same,fluorescence slope,[4],-0.53 (inactive)
same,NADPH fluorescence slope,[5],-5.9e-05 (inactive)
same,fluorescence slope,[6],0.0056 (inactive)
same,inhibition,[7],-0.0171% (inactive)
same,inhibition,[8],-43.9% (inactive)
Brc1ccc(-c2nnc3sc(CN4CCC5(CC4)OCCO5)cn23)cc1,cell count,[1],414
same,inhibition,[1],3.2% (inactive)
same,inhibition of aggregation,[2],-6.9% (inactive)
same,nuclei count,[2],112%
same,inhibition,[3],-185% (inactive)
same,nuclei count,[3],130%
same,fluorescence slope,[4],-0.57 (inactive)
same,NADPH fluorescence slope,[5],-1.2e-05 (inactive)
same,fluorescence slope,[6],0.00615 (inactive)
same,inhibition,[7],11.1% (inactive)
same,inhibition,[8],14% (inactive)
COC(=O)c1nn(-c2ccc(-c3ccccc3)cc2)cc1O,cell count,[1],281
same,inhibition,[1],6% (inactive)
same,inhibition of aggregation,[2],14.9% (inactive)
same,nuclei count,[2],99.2%
same,inhibition,[3],9.1% (inactive)
same,nuclei count,[3],111%
same,fluorescence slope,[4],-0.493 (inactive)
same,NADPH fluorescence slope,[5],-1.1e-05 (inactive)
same,fluorescence slope,[6],0.00465 (inactive)
same,inhibition,[7],6.22% (inactive)
same,inhibition,[8],7.64% (inactive)
Nc1nc(-c2ccc(Cl)cc2)cc(C(F)(F)F)n1,cell count,[1],439
same,inhibition,[1],2.1% (inactive)
same,inhibition of aggregation,[2],4.9% (inactive)
same,nuclei count,[2],103%
same,inhibition,[3],-16.4% (inactive)
same,nuclei count,[3],109%
same,fluorescence slope,[4],-0.582 (inactive)
same,NADPH fluorescence slope,[5],-1.9e-07 (inactive)
same,fluorescence slope,[6],0.00927 (inactive)
same,inhibition,[7],1.69% (inactive)
same,inhibition,[8],-12.7% (inactive)
